Measured values from ChEMBL document CHEMBL3217705, “Synthesis and evaluation of stable substrate analogs as potential modulators of cyclodiphosphate synthase IspF” (Medchemcomm, 2013).
The source made the active and inactive calls. The rule behind the calls is not given here.

Assays:
[1] = target: T1, 2-C-methyl-D-erythritol 2,4-cyclodiphosphate synthase (Escherichia coli (strain K12)) (UniProt P62617); experiment: Activation of Escherichia coli IspF-MEP complex assessed as increase in rate of […] formation at 100 uM by HPLC based […] formation assay relative to untreated control
T1 sequence (whole entry): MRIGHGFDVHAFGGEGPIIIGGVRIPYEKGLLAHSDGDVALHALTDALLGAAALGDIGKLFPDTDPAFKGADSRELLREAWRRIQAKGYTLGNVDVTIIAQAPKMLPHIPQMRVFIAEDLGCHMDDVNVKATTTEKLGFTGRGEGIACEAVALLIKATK

[2] = target: T1, 2-C-methyl-D-erythritol 2,4-cyclodiphosphate synthase (Escherichia coli (strain K12)); experiment: Activation of Escherichia coli IspF assessed as increase in rate of […] formation at 100 uM pre-incubated for 30 mins by HPLC based […] formation assay relative to untreated control
[3] = target: T1, 2-C-methyl-D-erythritol 2,4-cyclodiphosphate synthase (Escherichia coli (strain K12)); experiment: Activation of Escherichia coli IspF-MEP complex assessed as increase in rate of […] formation at 100 uM pre-incubated for 30 mins by HPLC based […] formation assay relative to untreated control
[4] = target: T1, 2-C-methyl-D-erythritol 2,4-cyclodiphosphate synthase (Escherichia coli (strain K12)); experiment: Activation of Escherichia coli IspF assessed as residual enzyme activity at 500 uM pre-incubated for 30 mins by HPLC based CMP formation assay
[5] = target: T1, 2-C-methyl-D-erythritol 2,4-cyclodiphosphate synthase (Escherichia coli (strain K12)); experiment: Inhibition of Escherichia coli IspF-MEP complex at 700 uM pre-incubated for 30 mins by HPLC based […] formation assay relative to untreated control
Outline: (§1)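 E. coli IspF alone or preformed IspF–MEP complex was incubated with 100 µM CDPME2P substrate. Test agents were present at 1000 µM or 700 µM, either without or after a 30 min pre-incubation. The rate of CMP formation was compared with a no-compound control run under the same pre-incubation; residual activity was taken after pre-incubation.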

[6] = target: T1, 2-C-methyl-D-erythritol 2,4-cyclodiphosphate synthase (Escherichia coli (strain K12)); experiment: Inhibition of Escherichia coli IspF-MEP complex at 700 uM by HPLC based […] formation assay; outline: as §1
[7] = target: T2, 2-C-methyl-D-erythritol 2,4-cyclodiphosphate synthase (Escherichia coli (strain K12), UniProt P62617); experiment: Inhibition of Escherichia coli IspF by HPLC based […] formation assay
T2 sequence (P62617 whole entry): T1 sequence (whole entry)

[8] = target: T2, 2-C-methyl-D-erythritol 2,4-cyclodiphosphate synthase; experiment: Inhibition of Escherichia coli IspF-MEP complex by HPLC based […] formation assay
[9] = target: T1, 2-C-methyl-D-erythritol 2,4-cyclodiphosphate synthase (Escherichia coli (strain K12)); experiment: Activation of Escherichia coli IspF-MEP complex assessed as increase in rate of […] formation at 1000 uM by HPLC based […] formation assay relative to untreated control; outline: as §1
[10] = target: T1, 2-C-methyl-D-erythritol 2,4-cyclodiphosphate synthase (Escherichia coli (strain K12)); experiment: Activation of Escherichia coli IspF assessed as assessed as residual enzyme activity at 1000 uM pre-incubated for 30 mins by HPLC based […] formation assay relative to untreated control; outline: as §1
[11] = target: T1, 2-C-methyl-D-erythritol 2,4-cyclodiphosphate synthase (Escherichia coli (strain K12)); experiment: Activation of Escherichia coli IspF assessed as increase in rate of […] formation at 1000 uM by HPLC based […] formation assay relative to untreated control
Outline: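 IspF activity was read as the rate of CMP formation from 100 µM CDPME2P, with the test compound at 1000 µM. The rate is expressed relative to a control run without compound.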

[12] = target: T1, 2-C-methyl-D-erythritol 2,4-cyclodiphosphate synthase (Escherichia coli (strain K12)); experiment: Activation of Escherichia coli IspF-MEP complex assessed as increase in rate of […] formation at 1000 uM pre-incubated for 30 mins by HPLC based […] formation assay relative to untreated control; outline: as §1
[13] = target: T1, 2-C-methyl-D-erythritol 2,4-cyclodiphosphate synthase (Escherichia coli (strain K12)); experiment: Activation of Escherichia coli IspF assessed as increase in rate of […] formation at 1000 uM pre-incubated for 30 mins by HPLC based […] formation assay relative to untreated control; outline: as §1
[14] = target: T1, 2-C-methyl-D-erythritol 2,4-cyclodiphosphate synthase (Escherichia coli (strain K12)); experiment: Inhibition of Escherichia coli IspF-MEP complex at 500 uM by HPLC based CMP formation assay; conditions: TDE = time-dependent effect
[15] = target: T1, 2-C-methyl-D-erythritol 2,4-cyclodiphosphate synthase (Escherichia coli (strain K12)); experiment: Inhibition of Escherichia coli IspF at 500 uM by HPLC based CMP formation assay
[16] = target: T1, 2-C-methyl-D-erythritol 2,4-cyclodiphosphate synthase (Escherichia coli (strain K12)); experiment: Inhibition of Escherichia coli IspF-MEP complex at 100 uM pre-incubated for 30 mins by HPLC based […] formation assay

Q: What does the source list for `C[C@](O)(CO)[C@H](O)COP(=O)(O)OP(=O)(O)OC[C@H]1O[C@@H](n2ccc(N)nc2=O)[C@H](O)[C@@H]1O`?
A: Activity [1]: inactive; Activity [2]: inactive; Activity [3]: inactive; Activity [4]: inactive

Q: `C[C@](O)(CO)[C@H](O)COP(=O)(O)CP(=O)(O)OC[C@H]1O[C@@H](n2ccc(N)nc2=O)[C@H](O)[C@@H]1O` was tested. Which Activity [1] did it give?
A: Active

Q: And the fold change (FC) [2]?
A: 2.2

Q: And the fold change (FC) [3]?
A: 1.3

Q: And the Activity [4]?
A: inactive

Q: `Nc1ccn([C@@H]2O[C@H](COP(=O)(O)CP(=O)(O)O)[C@@H](O)[C@H]2O)c(=O)n1` was tested. Which inhibition [5] did it give?
A: 74%

Q: What about the inhibition [6] of the same molecule?
A: 69%

Q: What about the IC50 [7] of the same molecule?
A: 797 µM

Q: And the IC50 [8]?
A: 343 µM

Q: Which results are given for `C[C@](O)(CO)[C@H](O)COP(=O)(O)CP(=O)(O)O`?
A: Activity [9]: inactive; Activity [10]: 54%; fold change (FC) [11]: 1.8; Activity [12]: inactive; fold change (FC) [13]: 8.7

Q: `C[C@@](CO)(OP(=O)(O)O)[C@H](O)COP(=O)(O)CP(=O)(O)OC[C@H]1O[C@@H](n2ccc(N)nc2=O)[C@H](O)[C@@H]1O` was tested. Which inhibition [14] did it give?
A: tde

Q: What about the fold change (FC) [2] of the same molecule?
A: 7.6

Q: And the Activity [4]?
A: 60%

Q: And the inhibition [15]?
A: inactive

Q: What about the inhibition [16] of the same molecule?
A: 37%

Q: What does the source list for `Nc1ccn([C@@H]2O[C@H](COP(=O)(O)OP(=O)(O)O)[C@@H](O)[C@H]2O)c(=O)n1`?
A: inhibition [6]: inactive; IC50 [7]: 768 µM
